# Test results as given in ChEMBL document CHEMBL4406821, “Novel dual inhibitors targeting CDK4 and VEGFR2 synergistically suppressed cancer progression and angiogenesis” (Eur J Med Chem, 2019).
# pIC50: −log10 of the molar value.
# Tests used:
# [1] = biological target: CDK4/Cyclin D3 (Homo sapiens) (UniProt P11802+P30281); test: Inhibition of recombinant full length human CDK4/Cyclin D3 using Rb-fragmen as substrate at 1 uM incubated for 40 mins by [gamma-33P]-ATP based radiometric assay relative to control; assay type: protein-complex assay
# Summary of the method: (§1)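 Kinase panel profiling at 1 μM performed by Eurofins KinaseProfiler; percent inhibition reported as mean of two independent experiments.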
# [2] = biological target: Vascular endothelial growth factor receptor 2 (Homo sapiens, UniProt P35968); test: Inhibition of recombinant human VEGFR2 (790 to end residues) using myelin ba as substrate at 1 uM incubated for 40 mins by [gamma-33P]-ATP based radiometric assay relative to control; summary of the method: as §1
# T47D = test: Antiproliferative activity against human T47D cells assessed as reduction in cell viability measured after 72 hrs by CCK8 assay; assay type: functional, cell-based
# Summary of the method: (§2)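 Cells were seeded at 3×10³ cells/well and exposed to a range of concentrations or vehicle for 72 h. Viability was read by CCK-8 at 450 nm, with DMSO as blank and five replicates per sample. IC50 was calculated from the dose-response.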
# HeLa = test: Antiproliferative activity against human HeLa cells assessed as reduction in cell viability measured after 72 hrs by CCK8 assay; assay type: functional, cell-based; summary of the method: as §2
# Chain of Vascular endothelial growth factor receptor 2 (P35968 whole entry): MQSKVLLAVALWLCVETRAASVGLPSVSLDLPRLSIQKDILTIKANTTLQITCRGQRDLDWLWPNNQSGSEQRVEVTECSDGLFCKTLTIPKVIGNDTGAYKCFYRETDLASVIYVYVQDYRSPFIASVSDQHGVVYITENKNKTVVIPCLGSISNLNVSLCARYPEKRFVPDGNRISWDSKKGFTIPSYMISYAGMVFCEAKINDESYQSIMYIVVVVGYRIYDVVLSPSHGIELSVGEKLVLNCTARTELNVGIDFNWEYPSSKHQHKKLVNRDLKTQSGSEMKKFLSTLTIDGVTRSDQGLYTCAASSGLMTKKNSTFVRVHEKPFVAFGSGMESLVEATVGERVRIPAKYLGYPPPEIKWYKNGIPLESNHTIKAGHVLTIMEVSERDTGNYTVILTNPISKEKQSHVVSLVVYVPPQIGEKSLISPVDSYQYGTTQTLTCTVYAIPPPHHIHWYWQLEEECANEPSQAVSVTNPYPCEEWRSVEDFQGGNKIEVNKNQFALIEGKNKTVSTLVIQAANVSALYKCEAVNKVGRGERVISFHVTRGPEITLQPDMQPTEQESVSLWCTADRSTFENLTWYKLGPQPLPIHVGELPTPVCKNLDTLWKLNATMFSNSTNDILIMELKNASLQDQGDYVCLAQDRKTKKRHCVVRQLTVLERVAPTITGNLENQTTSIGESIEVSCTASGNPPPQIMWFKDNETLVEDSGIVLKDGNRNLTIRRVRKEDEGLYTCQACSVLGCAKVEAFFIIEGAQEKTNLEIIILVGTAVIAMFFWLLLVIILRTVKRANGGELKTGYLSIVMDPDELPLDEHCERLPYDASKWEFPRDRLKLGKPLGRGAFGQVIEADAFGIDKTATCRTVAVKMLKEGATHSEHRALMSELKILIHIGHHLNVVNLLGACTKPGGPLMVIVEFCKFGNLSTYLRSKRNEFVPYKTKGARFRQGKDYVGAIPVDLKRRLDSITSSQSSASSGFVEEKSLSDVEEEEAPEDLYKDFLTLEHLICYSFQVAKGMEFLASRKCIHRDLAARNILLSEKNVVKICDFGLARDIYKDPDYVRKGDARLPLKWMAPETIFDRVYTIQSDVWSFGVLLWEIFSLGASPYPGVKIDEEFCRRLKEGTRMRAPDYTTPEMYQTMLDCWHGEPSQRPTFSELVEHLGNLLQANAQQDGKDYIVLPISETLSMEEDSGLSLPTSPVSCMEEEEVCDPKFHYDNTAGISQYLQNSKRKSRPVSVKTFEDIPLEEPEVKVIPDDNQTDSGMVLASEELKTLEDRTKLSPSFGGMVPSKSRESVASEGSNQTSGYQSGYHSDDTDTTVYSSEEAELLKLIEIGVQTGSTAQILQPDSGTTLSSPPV
Compound,inhibition [1] [%],inhibition [2] [%],pIC50 (T47D),pIC50 (HeLa)
Cc1nc2c(F)cc(-c3nc(Nc4ccc(CNC(=O)C5(C(=O)Nc6ccc(C(F)(F)F)cc6)CC5)cc4)ncc3F)cc2n1C(C)C,37,74,–,–
Cc1cccc(NC(=O)C2(C(=O)Nc3ccc(Nc4ncc(F)c(-c5cc(F)c6nc(C)n(C(C)C)c6c5)n4)cc3)CC2)c1,97,95,6.69,6.75
CN(C)C(=O)c1cc2cnc(Nc3ccc(NC(=O)C4(C(=O)Nc5ccc(F)cc5)CC4)cc3)nc2n1C1CCCC1,–,0,–,–
CC(C)n1nnc2ccc(-c3nc(Nc4ccc(NC(=O)C5(C(=O)Nc6cccc(Cl)c6)CC5)cc4)ncc3F)cc21,50,60,–,–
Cc1nc2c(F)cc(-c3nc(Nc4ccc(NC(=O)C5(C(=O)Nc6ccc(Br)cc6)CC5)cc4)ncc3F)cc2n1C(C)C,90,91,6.92,6.22
Cc1nc2c(F)cc(-c3nc(Nc4ccc(CNC(=O)C5(C(=O)Nc6ccc(Br)cc6)CC5)cc4)ncc3F)cc2n1C(C)C,93,90,6.96,6.48
CC(C)n1nnc2ccc(-c3nc(Nc4ccc(NC(=O)C5(C(=O)Nc6cccc(C(F)(F)F)c6)CC5)cc4)ncc3F)cc21,13,46,–,–
Cc1cccc(NC(=O)C2(C(=O)Nc3ccc(Nc4ncc(F)c(-c5ccc6nnn(C(C)C)c6c5)n4)cc3)CC2)c1,75,73,–,–
Cc1nc2c(F)cc(-c3nc(Nc4ccc(NC(=O)C5(C(=O)Nc6cccc(F)c6)CC5)cc4)ncc3F)cc2n1C(C)C,96,90,7.53,6.98
CC(C)n1nnc2ccc(-c3nc(Nc4ccc(NC(=O)C5(C(=O)Nc6cccc(F)c6)CC5)cc4)ncc3F)cc21,79,69,–,–
CC(C)n1nnc2ccc(-c3nc(Nc4ccc(NC(=O)C5(C(=O)Nc6ccc(F)cc6)CC5)cc4)ncc3F)cc21,69,84,–,–
CC(C)n1nnc2ccc(-c3nc(Nc4ccc(NC(=O)C5(C(=O)Nc6ccc(C(F)(F)F)cc6)CC5)cc4)ncc3F)cc21,31,56,–,–
Cc1nc2c(F)cc(-c3nc(Nc4ccc(NC(=O)C5(C(=O)Nc6ccc(Cl)cc6)CC5)cc4)ncc3F)cc2n1C(C)C,76,74,–,–
Cc1nc2c(F)cc(-c3nc(Nc4ccc(NC(=O)C5(C(=O)Nc6cccc(Br)c6)CC5)cc4)ncc3F)cc2n1C(C)C,83,90,–,–
Cc1nc2c(F)cc(-c3nc(Nc4ccc(NC(=O)C5(C(=O)Nc6cccc(C(F)(F)F)c6)CC5)cc4)ncc3F)cc2n1C(C)C,31,80,–,–
CC(C)n1nnc2ccc(-c3nc(Nc4ccc(NC(=O)C5(C(=O)Nc6ccc(Cl)c(C(F)(F)F)c6)CC5)cc4)ncc3F)cc21,8,41,–,–
CC(C)n1nnc2ccc(-c3nc(Nc4ccc(NC(=O)C5(C(=O)Nc6cccc(Br)c6)CC5)cc4)ncc3F)cc21,34,55,–,–
Cc1nc2c(F)cc(-c3nc(Nc4ccc(NC(=O)C5(C(=O)Nc6ccc(Cl)c(C(F)(F)F)c6)CC5)cc4)ncc3F)cc2n1C(C)C,34,68,–,–
CC(C)n1nnc2ccc(-c3nc(Nc4ccc(NC(=O)C5(C(=O)Nc6ccc(Br)cc6)CC5)cc4)ncc3F)cc21,24,52,–,–
Cc1ccc(NC(=O)C2(C(=O)Nc3ccc(Nc4ncc(F)c(-c5ccc6nnn(C(C)C)c6c5)n4)cc3)CC2)cc1,81,78,–,–
Cc1nc2c(F)cc(-c3nc(Nc4ccc(CNC(=O)C5(C(=O)Nc6ccc(Cl)c(C(F)(F)F)c6)CC5)cc4)ncc3F)cc2n1C(C)C,51,57,–,–
CC(C)n1nnc2ccc(-c3nc(Nc4ccc(NC(=O)C5(C(=O)Nc6ccc(Cl)cc6)CC5)cc4)ncc3F)cc21,21,59,–,–
Cc1nc2c(F)cc(-c3nc(Nc4ccc(CNC(=O)C5(C(=O)Nc6ccc(Cl)cc6)CC5)cc4)ncc3F)cc2n1C(C)C,88,91,–,–
Cc1nc2c(F)cc(-c3nc(Nc4ccc(NC(=O)C5(C(=O)Nc6ccc(C(F)(F)F)cc6)CC5)cc4)ncc3F)cc2n1C(C)C,74,80,–,–
Cc1nc2c(F)cc(-c3nc(Nc4ccc(NC(=O)C5(C(=O)Nc6cccc(Cl)c6)CC5)cc4)ncc3F)cc2n1C(C)C,74,90,–,–
Cc1ccc(NC(=O)C2(C(=O)NCc3ccc(Nc4ncc(F)c(-c5cc(F)c6nc(C)n(C(C)C)c6c5)n4)cc3)CC2)cc1,97,95,6.11,6.60
Cc1nc2c(F)cc(-c3nc(Nc4ccc(NC(=O)C5(C(=O)Nc6ccc(F)cc6)CC5)cc4)ncc3F)cc2n1C(C)C,98,91,7.59,6.72
